Measurements reported in ChEMBL document CHEMBL3414553, “Novel imidazo[2,1-b]-1,3,4-thiadiazoles as promising antifungal agents against clinical isolate of Cryptococcus neoformans” (2015).
≈ marks a conversion by molar mass, not a printed value.

Key:
Format in all cases: functional
[1] = test system: Aspergillus niger; assay: Antifungal activity against Aspergillus niger ATCC 16404 after 24 hrs by two-fold broth microdilution method; settings: ATCC 16404, 24 h
Outline: (§1)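 Strains subcultured one day before testing; colonies suspended in sterile water and adjusted to 0.5 McFarland (1.5 × 10^8 cfu/ml). Two-fold dilutions in MHB (medium pH 7.4 ± 0.1), final 200 to 0.39 µg/ml. Incubated 37 ± 1 °C for 24 h, then resazurin (0.4 mg/ml) added for a further 5 h. MIC read by colour: blue = no growth, pink = growth.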

[2] = test system: Candida albicans; assay: Antifungal activity against Candida albicans clinical isolate after 24 hrs by two-fold broth microdilution method; outline: as §1
[3] = test system: Escherichia coli; assay: Antibacterial activity against Escherichia coli ATCC 35218 after 24 hrs by two-fold broth microdilution method; settings: ATCC 35218, 24 h; outline: as §1
[4] = test system: Cryptococcus neoformans; assay: Antifungal activity against […] clinical isolate after 24 hrs by two-fold broth microdilution method; outline: as §1
[5] = test system: Staphylococcus aureus; assay: Antibacterial activity against Staphylococcus aureus ATCC 25923 after 24 hrs by two-fold broth microdilution method; settings: ATCC 25923, 24 h; outline: as §1
[6] = test system: Candida albicans; assay: Antifungal activity against Candida albicans ATCC 90028 after 24 hrs by two-fold broth microdilution method; settings: ATCC 90028, 24 h; outline: as §1
[7] = test system: Cryptococcus neoformans; assay: Antifungal activity against […] ATCC 66031 after 24 hrs by two-fold broth microdilution method; settings: ATCC 66031, 24 h; outline: as §1
[8] = test system: Pseudomonas aeruginosa; assay: Antibacterial activity against Pseudomonas aeruginosa ATCC 27853 after 24 hrs by two-fold broth microdilution method; settings: ATCC 27853, 24 h; outline: as §1
[9] = test system: Bacillus subtilis; assay: Antibacterial activity against Bacillus subtilis ATCC 6051 after 24 hrs by two-fold broth microdilution method; settings: ATCC 6051, 24 h; outline: as §1

| SMILES | MIC [1] | MIC [2] | MIC [3] | MIC [4] | MIC [5] | MIC [6] | MIC [7] | MIC [8] | MIC [9] |
| --- | --- | --- | --- | --- | --- | --- | --- | --- | --- |
| Clc1ccccc1-c1nn2c(/C=N/C3CCCCC3)c(-c3ccc(Br)cc3)nc2s1 | 100 µg/mL (≈ 200 µM) | 25 µg/mL (≈ 50 µM) | 200 µg/mL (≈ 400 µM) | > 200 µg/mL | 200 µg/mL (≈ 400 µM) | 12.5 µg/mL (≈ 25 µM) | 100 µg/mL (≈ 200 µM) | 50 µg/mL (≈ 100 µM) | 200 µg/mL (≈ 400 µM) |
| Brc1ccc(-c2nc3sc(-c4ccccc4)nn3c2/C=N/C2CC2)cc1 | 100 µg/mL (≈ 236 µM) | 50 µg/mL (≈ 118 µM) | 200 µg/mL (≈ 472 µM) | > 200 µg/mL | 200 µg/mL (≈ 472 µM) | 25 µg/mL (≈ 59.1 µM) | 100 µg/mL (≈ 236 µM) | 50 µg/mL (≈ 118 µM) | 200 µg/mL (≈ 472 µM) |
| Clc1ccc(-c2nn3c(/C=N/C4CC4)c(-c4ccc(Br)cc4)nc3s2)cc1 | 100 µg/mL (≈ 218 µM) | 50 µg/mL (≈ 109 µM) | 200 µg/mL (≈ 437 µM) | 200 µg/mL (≈ 437 µM) | 200 µg/mL (≈ 437 µM) | 25 µg/mL (≈ 54.6 µM) | 100 µg/mL (≈ 218 µM) | 50 µg/mL (≈ 109 µM) | 200 µg/mL (≈ 437 µM) |
| Clc1ccc(-c2nn3c(/C=N/C4CCCCC4)c(-c4ccc(Br)cc4)nc3s2)cc1 | 100 µg/mL (≈ 200 µM) | 50 µg/mL (≈ 100 µM) | 200 µg/mL (≈ 400 µM) | > 200 µg/mL | 200 µg/mL (≈ 400 µM) | 50 µg/mL (≈ 100 µM) | 100 µg/mL (≈ 200 µM) | 50 µg/mL (≈ 100 µM) | 200 µg/mL (≈ 400 µM) |
| COc1ccc(-c2nn3c(/C=N/C4CC4)c(-c4ccc(Br)cc4)nc3s2)cc1 | 100 µg/mL (≈ 221 µM) | 50 µg/mL (≈ 110 µM) | 200 µg/mL (≈ 441 µM) | > 200 µg/mL | 200 µg/mL (≈ 441 µM) | 25 µg/mL (≈ 55.1 µM) | 100 µg/mL (≈ 221 µM) | 25 µg/mL (≈ 55.1 µM) | 200 µg/mL (≈ 441 µM) |
| Brc1ccc(-c2nc3sc(-c4ccc(I)cc4)nn3c2/C=N/C2CC2)cc1 | 100 µg/mL (≈ 182 µM) | 50 µg/mL (≈ 91 µM) | 200 µg/mL (≈ 364 µM) | > 200 µg/mL | 200 µg/mL (≈ 364 µM) | 25 µg/mL (≈ 45.5 µM) | 100 µg/mL (≈ 182 µM) | 50 µg/mL (≈ 91 µM) | 200 µg/mL (≈ 364 µM) |
| Brc1ccc(-c2nc3sc(-c4ccc(I)cc4)nn3c2/C=N/C2CCCCC2)cc1 | 100 µg/mL (≈ 169 µM) | 50 µg/mL (≈ 84.6 µM) | 200 µg/mL (≈ 338 µM) | > 200 µg/mL | 200 µg/mL (≈ 338 µM) | 25 µg/mL (≈ 42.3 µM) | 100 µg/mL (≈ 169 µM) | 50 µg/mL (≈ 84.6 µM) | 200 µg/mL (≈ 338 µM) |
| O=C(/C=C/c1c(-c2ccc(Br)cc2)nc2sc(-c3ccccc3Cl)nn12)c1cccs1 | > 200 µg/mL | > 200 µg/mL | > 200 µg/mL | 200 µg/mL (≈ 380 µM) | > 200 µg/mL | 50 µg/mL (≈ 94.9 µM) | 200 µg/mL (≈ 380 µM) | > 200 µg/mL | > 200 µg/mL |
| O=C(/C=C/c1c(-c2ccc(Br)cc2)nc2sc(-c3ccccc3)nn12)c1ccccc1 | > 200 µg/mL | > 200 µg/mL | > 200 µg/mL | 200 µg/mL (≈ 411 µM) | > 200 µg/mL | > 200 µg/mL | 25 µg/mL (≈ 51.4 µM) | > 200 µg/mL | > 200 µg/mL |
| Cc1ccc(C(=O)/C=C/c2c(-c3ccc(Br)cc3)nc3sc(-c4ccccc4)nn23)cc1 | > 200 µg/mL | > 200 µg/mL | > 200 µg/mL | 100 µg/mL (≈ 200 µM) | > 200 µg/mL | 25 µg/mL (≈ 50 µM) | 25 µg/mL (≈ 50 µM) | > 200 µg/mL | > 200 µg/mL |
| O=C(/C=C/c1c(-c2ccc(Br)cc2)nc2sc(-c3ccccc3)nn12)c1cccs1 | > 200 µg/mL | > 200 µg/mL | > 200 µg/mL | 6.25 µg/mL (≈ 12.7 µM) | > 200 µg/mL | 200 µg/mL (≈ 406 µM) | 6.25 µg/mL (≈ 12.7 µM) | > 200 µg/mL | > 200 µg/mL |
| O=C(/C=C/c1c(-c2ccc(Br)cc2)nc2sc(-c3ccc(Cl)cc3)nn12)c1ccccc1 | > 200 µg/mL | > 200 µg/mL | > 200 µg/mL | 12.5 µg/mL (≈ 24 µM) | > 200 µg/mL | > 200 µg/mL | 6.25 µg/mL (≈ 12 µM) | > 200 µg/mL | > 200 µg/mL |
| Cc1ccc(C(=O)/C=C/c2c(-c3ccc(Br)cc3)nc3sc(-c4ccc(Cl)cc4)nn23)cc1 | > 200 µg/mL | > 200 µg/mL | > 200 µg/mL | 6.25 µg/mL (≈ 11.7 µM) | > 200 µg/mL | 50 µg/mL (≈ 93.5 µM) | 3.12 µg/mL (≈ 5.84 µM) | > 200 µg/mL | > 200 µg/mL |
| O=C(/C=C/c1c(-c2ccc(Br)cc2)nc2sc(-c3ccc(Cl)cc3)nn12)c1cccs1 | > 200 µg/mL | > 200 µg/mL | > 200 µg/mL | 12.5 µg/mL (≈ 23.7 µM) | > 200 µg/mL | 25 µg/mL (≈ 47.5 µM) | 12.5 µg/mL (≈ 23.7 µM) | > 200 µg/mL | > 200 µg/mL |
| COc1ccc(-c2nn3c(/C=C/C(=O)c4ccccc4)c(-c4ccc(Br)cc4)nc3s2)cc1 | > 200 µg/mL | > 200 µg/mL | 200 µg/mL (≈ 387 µM) | 12.5 µg/mL (≈ 24.2 µM) | > 200 µg/mL | 50 µg/mL (≈ 96.8 µM) | 3.12 µg/mL (≈ 6.05 µM) | > 200 µg/mL | > 200 µg/mL |
| COc1ccc(-c2nn3c(/C=C/C(=O)c4ccc(C)cc4)c(-c4ccc(Br)cc4)nc3s2)cc1 | > 200 µg/mL | > 200 µg/mL | 200 µg/mL (≈ 377 µM) | 3.12 µg/mL (≈ 5.89 µM) | > 200 µg/mL | 200 µg/mL (≈ 377 µM) | 1.56 µg/mL (≈ 2.94 µM) | > 200 µg/mL | > 200 µg/mL |
| COc1ccc(-c2nn3c(/C=C/C(=O)c4cccs4)c(-c4ccc(Br)cc4)nc3s2)cc1 | > 200 µg/mL | > 200 µg/mL | > 200 µg/mL | 200 µg/mL (≈ 383 µM) | > 200 µg/mL | 100 µg/mL (≈ 191 µM) | 25 µg/mL (≈ 47.9 µM) | > 200 µg/mL | > 200 µg/mL |
| Brc1ccc(-c2nc3sc(-c4ccccc4Br)nn3c2/C=N/C2CC2)cc1 | 100 µg/mL (≈ 199 µM) | 50 µg/mL (≈ 99.6 µM) | 200 µg/mL (≈ 398 µM) | 200 µg/mL (≈ 398 µM) | 200 µg/mL (≈ 398 µM) | 25 µg/mL (≈ 49.8 µM) | 100 µg/mL (≈ 199 µM) | 50 µg/mL (≈ 99.6 µM) | 200 µg/mL (≈ 398 µM) |
| Brc1ccc(-c2nc3sc(-c4ccccc4Br)nn3c2/C=N/C2CCCCC2)cc1 | 50 µg/mL (≈ 91.9 µM) | 50 µg/mL (≈ 91.9 µM) | 200 µg/mL (≈ 367 µM) | 200 µg/mL (≈ 367 µM) | 200 µg/mL (≈ 367 µM) | 50 µg/mL (≈ 91.9 µM) | 100 µg/mL (≈ 184 µM) | 50 µg/mL (≈ 91.9 µM) | 200 µg/mL (≈ 367 µM) |
| Clc1ccccc1-c1nn2c(/C=N/C3CC3)c(-c3ccc(Br)cc3)nc2s1 | 100 µg/mL (≈ 218 µM) | 50 µg/mL (≈ 109 µM) | 200 µg/mL (≈ 437 µM) | > 200 µg/mL | 200 µg/mL (≈ 437 µM) | 25 µg/mL (≈ 54.6 µM) | 100 µg/mL (≈ 218 µM) | 50 µg/mL (≈ 109 µM) | 200 µg/mL (≈ 437 µM) |
| CC1(C)S[C@@H]2[C@H](NC(=O)[C@H](N)c3ccc(O)cc3)C(=O)N2[C@H]1C(=O)O [AMOXICILLIN] |  |  | < 0.39 µg/mL |  | < 0.39 µg/mL |  |  | < 0.39 µg/mL | < 0.39 µg/mL |
| C[C@@H]1[C@H](O)[C@@H](C)/C=C/C=C/C=C/C=C/C=C/C=C/C=C/[C@H](O[C@@H]2O[C@H](C)[C@@H](O)[C@H](N)[C@@H]2O)C[C@@H]2O[C@](O)(C[C@@H](O)C[C@@H](O)[C@H](O)CC[C@@H](O)C[C@@H](O)CC(=O)O[C@H]1C)C[C@H](O)[C@H]2C(=O)O [AMPHOTERICIN B] | 1.95 µg/mL (≈ 2.11 µM) | 25 µg/mL (≈ 27.1 µM) |  | 1 µg/mL (≈ 1.08 µM) |  | 0.25 µg/mL (≈ 0.271 µM) | 1 µg/mL (≈ 1.08 µM) |  |  |
